CHRM5 antagonist: human M5 muscarinic receptor antagonists, primary screen, CHO cells, Fluo-8 calcium fluorescence | Muscarinic acetylcholine receptor M5 (Homo sapiens), P08912 | CHO-hM5 cells, ACh EC80 | inhibition, % at 3 µM | 0.59% of 360,000 active | AID 624040, 2012;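 active means inhibition above a per-plate cutoff, the mean of that plate's test compounds plus 3 SD, cut at about 27% in these data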
M4 ag: human M4 muscarinic receptor agonists, primary screen, CHO-K1 cells, Fluo-8 calcium fluorescence; Muscarinic acetylcholine receptor M4 (Homo sapiens), P08173; activation, % at 3 µM; 0.14% of 360,000 active; CHO-K1 hM4/Gqi5; vehicle 0%, full acetylcholine response 100%;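 active means activation above the run mean over all test wells plus 3 SD, cut at about 32% in these data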;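 further: peak over basal fluorescence ratio per well then scaled between controls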
Target sequence (P08173 whole entry, looked up): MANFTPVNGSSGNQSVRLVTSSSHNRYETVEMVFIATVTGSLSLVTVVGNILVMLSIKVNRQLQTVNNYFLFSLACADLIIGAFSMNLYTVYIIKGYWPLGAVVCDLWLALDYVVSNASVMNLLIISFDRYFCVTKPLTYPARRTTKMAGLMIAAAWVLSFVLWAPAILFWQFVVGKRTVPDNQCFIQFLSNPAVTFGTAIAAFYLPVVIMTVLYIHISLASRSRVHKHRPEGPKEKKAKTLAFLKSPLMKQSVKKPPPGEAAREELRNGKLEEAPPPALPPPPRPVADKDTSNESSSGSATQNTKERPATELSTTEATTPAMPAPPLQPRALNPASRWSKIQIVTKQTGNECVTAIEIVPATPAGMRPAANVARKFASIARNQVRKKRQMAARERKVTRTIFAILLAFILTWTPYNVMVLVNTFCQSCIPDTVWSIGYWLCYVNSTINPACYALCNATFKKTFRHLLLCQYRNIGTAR
CHRM4 antagonist: human M4 muscarinic receptor antagonists, primary screen, CHO cells, Fluo-8 calcium fluorescence; Muscarinic acetylcholine receptor M4 (Homo sapiens), P08173; CHO-hM4 cells, ACh EC80; inhibition, % at 3 µM; 0.73% of 360,000 active; AID 624125, 2012;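 active means inhibition above its plate's cutoff, the mean inhibition of sample wells plus 3 SD, cut at about 27% in these data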
CHRM5 PAM: human M5 muscarinic receptor positive allosteric modulators, primary screen, CHO-K1 cells, Fluo-8 calcium fluorescence. Muscarinic acetylcholine receptor M5 (Homo sapiens), P08912. CHO-K1 hM5, ACh EC20 PAM; 0% = ACh EC20, 100% = ACh EC100. activation, % at 3 µM. 0.3% of 360,000 active. AID 624038, 2012;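 active means activation above the run cutoff, the mean activation of all test compounds plus 3 SD, cut at about 18% in these data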
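Replicates: One well per compound, no replicates | System: Human M5 receptor in CHO-K1 cells | Benchmarks: Low control EC20 acetylcholine (0%), high control EC100 acetylcholine (100%) | Probe or stimulus: Acetylcholine, EC20 level | Times: Fluo-8 loading 80 min at 37 °C plus 30 min room temperature | Signal: Intracellular calcium via Fluo-8 fluorescence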
CHRM5 agonist: human M5 muscarinic receptor agonists, primary screen, CHO-K1 cells, Fluo-8 calcium fluorescence; Muscarinic acetylcholine receptor M5 (Homo sapiens), P08912; activation, % at 3 µM; AID 624037, 2012; CHO-K1 hM5 cells; 0% DMSO wells, 100% maximal acetylcholine response; 0.19% of 360,000 active;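 active means activation above the run's mean over test compounds plus 3 SD, cut at about 23% in these data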;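 further: signal is peak over basal fluorescence ratio across the kinetic read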
CHRM4 PAM: human M4 muscarinic receptor positive allosteric modulators, primary screen, CHO-K1 cells, Fluo-8 calcium fluorescence | 0.4% of 360,000 active | activation, % at 3 µM | Muscarinic acetylcholine receptor M4 (Homo sapiens), P08173 | CHO-K1 hM4/Gqi5, ACh EC20; 0% = ACh EC20, 100% = maximal ACh;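 active means activation above its plate's cutoff, the mean activation of sample wells plus 3 SD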
Of the large screens only hits and unclear results are named; the others gave an inactive call. Hits are enriched below; roughly 1.8% of the tested compounds scored in any of these assays.

Cc1ccc(NC(=O)c2cc(NC(=O)c3ccco3)ccc2N2CCOCC2)cc1	none
COc1cc(C2C=C(c3cccs3)Nc3ncnn32)cc(OC)c1OC (stereo not given)	M4 ag 34
COc1ccc(-c2cn(Cc3ccc(C(=O)NCc4ccc(C)cc4)cc3)c(C(C)N)n2)cc1 (stereo not given)	none
Cc1sc2ncnc(N3CCC(C(=O)Nc4ccc(S(N)(=O)=O)cc4)CC3)c2c1C	M4 ag 79.0, CHRM4 antagonist 67.4
CC(C)c1cc(C(=O)NCc2ccc(F)cc2)c(N)s1	CHRM5 PAM 18
c1csc(CNc2nc(NCC3CCCCC3)c3sccc3n2)c1	CHRM4 antagonist 27.1
Fc1ccc(F)c(CNc2ncnc3cc(Cl)ccc23)c1	none
Cc1ccc(F)cc1C(=O)N1CCOCC1c1cc(C(=O)Nc2ccccc2)no1 (stereo not given)	none
CCN(CC)CCNC(=O)c1ccc(NC(=O)c2cccc(S(=O)(=O)N3CCCCCC3)c2)cc1	CHRM5 antagonist 79.5, CHRM4 antagonist 79.2
Cc1ccc(C(=O)NNC(=S)NC(=O)c2ccc(Cl)cc2)cc1	M4 ag 130.9, CHRM4 antagonist 33.3, CHRM5 agonist 97.9
CC(C(=O)O)c1ccc(N2Cc3ccccc3C2=O)cc1 (stereo not given)	CHRM4 antagonist 40.2
CCNc1ccc(Br)cc(C(=O)/C=C/c2c(Cl)cccc2Cl)c1=O	CHRM4 antagonist 38.2
Cc1cc(NC(=O)COc2ccc(C)c(C)c2)no1	none
COc1cc(C(=O)Nc2cccc(C(C)=O)c2)cc(OC)c1OC	none
O=C(OCc1cn([C@H]2C[C@H](c3ccc(Cl)cc3)N(Cc3cccs3)C[C@@H]2O)nn1)c1ccccc1	none
CC(=O)Nc1sc2c(c1C(c1ccccc1Cl)N1CCN(CCO)CC1)CCCC2 (stereo not given)	CHRM5 antagonist 64.9
CCOC(=O)C1CN(S(=O)(=O)c2cc(OC)ccc2OC)C1	none
COc1ccc(C(=O)n2cnc3ccccc32)cc1	CHRM4 PAM 14
O=C(CCc1ccccc1)NNC(=O)COc1ccc(Br)cc1	none
CC(Oc1ccccc1)C(=O)Nc1nnc(S(=O)(=O)Nc2ccccc2)s1 (stereo not given)	none
O=C(NN=Cc1c(O)ccc2ccccc12)c1ccc2c(c1)OCO2	CHRM4 PAM 23
COC(=O)c1ccc2c(c1)C(C)(C)C(/C=C/c1ccc(OC)c(OC)c1OC)=[N+]2C	CHRM4 antagonist 32
O=C(Cn1c2ccccc2c2nc3n(c(=O)c21)CCS3)Nc1ccccc1C(F)(F)F	CHRM5 PAM 19.2
Cc1ccc(NC(=S)NNC(=O)c2cccc([N+](=O)[O-])c2)cc1Cl	CHRM5 antagonist 28
Cc1n(Cc2ccccc2)c2cc([N+](=O)[O-])ccc2[n+]1Cc1ccccc1	none
Cc1ccc(C)c(N2CCN(CCCNC(=O)Cn3cc4c(n3)CCCCC4)CC2)c1	CHRM4 antagonist 100
O=C(CSc1nnnn1-c1ccccc1)NCc1cccs1	CHRM5 PAM 20
CCSc1nncn1/N=C/c1ccc(OC)c(OC)c1	none
Cn1c(C(=O)NCC2CCCO2)cc2c(=O)[nH]c3ccccc3c21 (stereo not given)	CHRM4 PAM 28
CCOC(=O)c1sc(NCc2ccco2)c(-c2nc3ccccc3s2)c1N	none
COc1ccc(N=C2CCS(=O)(=O)c3sccc32)cc1	none
COCCCNc1nc2ccccc2nc1NS(=O)(=O)c1cccc(Cl)c1	none
C=CCN(c1ccccc1)S(=O)(=O)c1ccc(Cl)c(C(=O)OCC(=O)c2[nH]c(C)c(C(C)=O)c2C)c1	CHRM4 antagonist 27
N#Cc1nc(-c2ccccc2Cl)oc1N1CCN(C(=O)c2ccco2)CC1	CHRM5 PAM 23
CSc1ccc(/C=N/NC(=O)CN2CCN(Cc3ccccc3)CC2)cc1	none
Cc1cc(C(=O)N2CCN(S(=O)(=O)c3ccc(F)c(Cl)c3)CC2)c(C)o1	none
O=C(c1ccccc1)c1ccccc1N1C(=O)C=CC1=O	CHRM4 antagonist 72
N#CCOc1ccccc1CNC[C@H]1O[C@@H](n2cnc3c(=O)[nH]c(N)nc32)[C@H](O)[C@@H]1O	none
CCCCn1c(N)c(N(CCOC)C(=O)C2CCN(S(=O)(=O)c3ccc(C)cc3)CC2)c(=O)[nH]c1=O	none
Cc1cnc(NC(=O)NCC2CCCC(CNC(=O)Nc3ncc(C)s3)C2)s1 (stereo not given)	CHRM5 PAM 26.7, CHRM4 PAM 47.8
CS(=O)(=O)Nc1ccccc1C(=O)NCc1ccccc1Cl	none
O=C(NNC(=O)C1CC(=O)N(Cc2ccccc2)C1)c1ccc(Br)cc1 (stereo not given)	CHRM5 antagonist 29
Cc1ccc2c(c1)C(=O)C(=O)N2CCOc1ccccc1	CHRM5 agonist 24
O=C(Nc1ccccc1)Nc1ccc2ccccc2c1	CHRM5 antagonist 33.4
O=[N+]([O-])c1cccc(OCCCN2CCC(Cc3ccccc3)CC2)c1	CHRM4 antagonist 38
C[C@@H]1CN([C@H](C)CO)C(=O)CCCn2nncc2CO[C@H]1CN(C)Cc1ccc(Oc2ccccc2)cc1	CHRM4 antagonist 36.9
O=C(CCCCCn1c(=S)[nH]c2ccc(Br)cc2c1=O)NCC1CCCO1 (stereo not given)	none
COc1cc(/C=N/NC(=O)C2=NNC(=O)C2C)ccc1O (stereo not given)	none
CCCCOc1ccc(C(=O)NCCN2CCC(n3c(=O)[nH]c4ccccc43)CC2)cc1	CHRM4 antagonist 59
O=S1(=O)CC(N2CCN(Cc3ccccc3F)CC2)CN1Cc1cn(Cc2ccc(F)cc2)nn1 (stereo not given)	none
Cc1ccccc1C(=O)NC(=S)N(C)CCc1ccccn1	none
Nc1nc(SCC(=O)Nc2ccc(OC(F)(F)F)cc2)[nH]c(=O)c1NC(=O)c1ccc(Br)o1	CHRM5 antagonist 34
NS(=O)(=O)c1ccc(NC(=O)C2Cc3ccccc3C(=O)O2)cc1 (stereo not given)	CHRM4 PAM 26
CCOc1ccc(NC(C(=O)Nc2cccc(C(C)=O)c2)c2ccccc2)cc1 (stereo not given)	none
COc1ccccc1C(=O)NCCCNC(=O)c1cccnc1	none
